Measurements from ChEMBL document CHEMBL4330056, “Synthesis and Cytotoxic and Antiviral Profiling of Pyrrolo- and Furo-Fused 7-Deazapurine Ribonucleosides” (J Med Chem, 2018).
Calls of active or inactive are those of the source. The calls are words filed in the database; no cut-off is given here.

How the values were obtained:
[1] = tested on: BJ; experiment: Antiproliferative activity against human BJ cells after 3 days by MTS assay; conditions: 72 h
[2] = molecular target: T1, Adenosine kinase (Homo sapiens, UniProt P55263); experiment: Substrate activity at recombinant human ADK assessed as compound phosphorylation at 50 uM after 20 mins in presence of [3H]-adenosine by UPLC; format: ADME
[3] = tested on: HepG2; experiment: Antiproliferative activity against human HepG2 cells after 72 hrs by XTT assay; format: functional, cell-based; conditions: HepG2, 72 h
[4] = tested on: Human orthopneumovirus; experiment: Antiviral activity against Human respiratory syncytial virus A2 infected in Hep2 cells assessed as reduction in virus-induced cytopathic effect incubated for 4 days by CellTiter-Glo viability reagent based assay; format: functional, organism-based
[5] = tested on: HeLa S3; experiment: Antiproliferative activity against human HeLaS3 cells after 72 hrs by XTT assay; format: functional, cell-based; conditions: HeLa S3, 72 h
[6] = tested on: HL-60; experiment: Antiproliferative activity against human HL60 cells after 72 hrs by XTT assay; format: functional, cell-based; conditions: HL-60, 72 h
[7] = tested on: CCRF-CEM; experiment: Antiproliferative activity against human CCRF-CEM cells after 3 days by MTS assay; format: functional, cell-based; conditions: 72 h
[8] = tested on: dengue virus type 2; experiment: Antiviral activity against Dengue virus 2 Thailand/16681/84 infected in African green monkey Vero cells assessed as inhibition of virus replication incubated for 3 days by fluorescence microscopy; format: functional, organism-based
[9] = tested on: Hepatitis C virus; experiment: Antiviral activity against Hepatitis C virus genotype 1b infected in human Huh-luc replicon cells after 3 days by luciferase assay; format: functional, organism-based, Hepacivirus hominis; conditions: subtype 1b, 72 h
[10] = tested on: U2OS; experiment: Antiproliferative activity against human U2OS cells after 3 days by MTS assay; format: functional, cell-based; conditions: 72 h
[11] = tested on: K562; experiment: Antiproliferative activity against human K562 cells after 3 days by MTS assay; format: functional, cell-based; conditions: K562, 72 h
[12] = molecular target: T1, Adenosine kinase; experiment: Inhibition of recombinant human ADK using [3H]-adenosine as substrate after 20 mins by TLC scanner-based analysis relative to control
Method in brief: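 ADK inhibition: 50 μM adenosine substrate with 10 μM test compound and 97 ng enzyme, 20 min at 37 °C.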

[13] = Cytotoxicity against human Hep2 cells assessed as reduction in cell viability after 3 days by CellTiter-Glo assay; format: cell-based; conditions: HEp-2 cells
[14] = tested on: Hepatitis C virus; experiment: Antiviral activity against Hepatitis C virus genotype 2a infected in human Huh-luc replicon cells after 3 days by luciferase assay; format: functional, organism-based, Hepacivirus hominis; conditions: subtype 2a, 72 h
[15] = tested on: HCT-116; experiment: Antiproliferative activity against p53 gene knocked out human HCT116 cells after 3 days by MTS assay; format: functional, cell-based; conditions: HCT-116, 72 h
[16] = Antiproliferative activity against human K562-TAX cells after 3 days by MTS assay; format: functional, cell-based; conditions: 72 h
[17] = tested on: Coxsackievirus B3; experiment: Antiviral activity against Human coxsackie B3 Nancy infected in human HeLa cells assessed as inhibited virus-induced cytopathic effect incubated for 2 days by XTT assay; format: functional, organism-based
[18] = tested on: HCT-116; experiment: Antiproliferative activity against human HCT116 cells after 3 days by MTS assay; format: functional, cell-based; conditions: HCT-116, 72 h
[19] = tested on: Human alphaherpesvirus 1; experiment: Antiviral activity against human herpesvirus 1 HF infected in African green monkey Vero cells assessed as inhibited virus-induced cytopathic effect incubated for 3 days by XTT assay; format: functional, organism-based
[20] = tested on: Influenza A virus; experiment: Antiviral activity against Influenza A virus (A/Mexico/4108/2009(H1N1)) infected in MDCK cells assessed as inhibited virus-induced cytopathic effect incubated for 2 days by XTT assay; format: functional, organism-based
[21] = tested on: MRC5; experiment: Antiproliferative activity against human MRC5 cells after 3 days by MTS assay; conditions: MRC5, 72 h
[22] = Antiproliferative activity against human CEM-DNR-bulk cells after 3 days by MTS assay; conditions: 72 h
[23] = tested on: A549; experiment: Antiproliferative activity against human A549 cells after 3 days by MTS assay; format: functional, cell-based; conditions: A549, 72 h

T1 sequence (P55263 whole entry): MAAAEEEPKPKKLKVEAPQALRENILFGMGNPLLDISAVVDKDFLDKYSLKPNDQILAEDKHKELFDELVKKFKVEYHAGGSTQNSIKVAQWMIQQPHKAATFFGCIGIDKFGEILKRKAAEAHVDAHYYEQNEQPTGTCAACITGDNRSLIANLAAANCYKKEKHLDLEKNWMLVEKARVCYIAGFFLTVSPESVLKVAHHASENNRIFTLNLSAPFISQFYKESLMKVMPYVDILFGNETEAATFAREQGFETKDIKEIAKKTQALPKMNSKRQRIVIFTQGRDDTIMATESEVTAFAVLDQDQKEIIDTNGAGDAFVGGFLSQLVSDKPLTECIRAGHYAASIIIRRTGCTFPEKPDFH

| SMILES | IC50 [1] [µM] | Activity [2] [%] | IC50 [3] [µM] | Activity [4] | IC50 [5] [µM] | IC50 [6] [µM] | IC50 [7] [µM] | Activity [8] | EC50 [9] [µM] | IC50 [10] [µM] | IC50 [11] [µM] | IC50 [12] [µM] | CC50 at 72 h [13] [µM] | EC50 [14] [µM] | IC50 [15] [µM] | IC50 [16] [µM] | Activity [17] | IC50 [18] [µM] | Activity [19] | Activity [20] | also measured |
| --- | --- | --- | --- | --- | --- | --- | --- | --- | --- | --- | --- | --- | --- | --- | --- | --- | --- | --- | --- | --- | --- |
| COc1ncnc2c1c1ccn(C)c1n2[C@@H]1O[C@H](CO)[C@@H](O)[C@H]1O | > 50 | 0 | > 50 | inactive | > 50 | > 50 | > 50 | inactive | > 44.4 | > 50 | > 50 | > 10 | > 44.4 | > 44.4 | > 50 | > 50 | inactive | > 50 | inactive | inactive | IC50 [21]: > 50 µM; IC50 [22]: > 50 µM; IC50 [23]: > 50 µM |
| Cn1ccc2c3c(-c4ccoc4)ncnc3n([C@@H]3O[C@H](CO)[C@@H](O)[C@H]3O)c21 | > 50 | 0 | > 50 | inactive | > 50 | > 50 | > 50 | inactive | 16.5 | > 50 | > 50 | > 10 | > 44.4 | > 44.4 | > 50 | > 50 | inactive | > 50 | inactive | inactive | IC50 [21]: > 50 µM; IC50 [22]: > 50 µM; IC50 [23]: > 50 µM |
| CSc1ncnc2c1c1ccn(C)c1n2[C@@H]1O[C@H](CO)[C@@H](O)[C@H]1O | > 50 | 0 | > 50 | inactive | > 50 | > 50 | 25.5 | inactive | 5.98 | 27.4 | 18 | > 10 | 36.8 to 44 | 17 | > 50 | 30 | inactive | 35.9 | inactive | inactive | IC50 [21]: > 50 µM; IC50 [22]: 28.2 µM; IC50 [23]: > 50 µM |
| Nc1ncnc2c1c1occc1n2[C@@H]1O[C@H](CO)[C@@H](O)[C@H]1O | > 50 | 75 | 4.51 | inactive | 1.71 | 0.51 | > 50 | inactive | 0.3 | 7.09 | 6.04 | > 10 | > 44.4 | 0.33 | > 50 | 50 | inactive | 48.4 | inactive | inactive | IC50 [21]: > 50 µM; IC50 [22]: > 50 µM; IC50 [23]: > 50 µM |
| Cn1ccc2c1c1c(-c3ccoc3)ncnc1n2[C@@H]1O[C@H](CO)[C@@H](O)[C@H]1O | > 50 | 9 | > 50 | inactive | > 50 | > 50 | > 50 | inactive | 20.2 | 2.41 | 0.94 | > 10 | > 44.4 | 3.45 | 9 | > 50 | inactive | 8.16 | inactive | inactive | IC50 [21]: > 50 µM; IC50 [22]: > 50 µM; IC50 [23]: > 50 µM |
| CN(C)c1ncnc2c1c1c(ccn1C)n2[C@@H]1O[C@H](CO)[C@@H](O)[C@H]1O | > 50 | 0 | > 50 | inactive | > 50 | > 50 | > 50 | inactive | > 44.4 | > 50 | > 50 | > 10 | > 44.4 | > 44.4 | > 50 | > 50 | inactive | > 50 | inactive | inactive | IC50 [21]: > 50 µM; IC50 [22]: > 50 µM; IC50 [23]: > 50 µM |
| Cn1ccc2c1c1c(-c3cc4ccccc4o3)ncnc1n2[C@@H]1O[C@H](CO)[C@@H](O)[C@H]1O | > 50 | 0 | > 50 | inactive | > 50 | > 50 | 16.5 | inactive | 1.6 | 43.9 | > 50 | 0.3 | 26.9 to 44.4 | 32.5 | 47.5 | 29.3 | inactive | 46.2 | inactive | inactive | IC50 [21]: > 50 µM; IC50 [22]: 29.8 µM; IC50 [23]: > 50 µM |
| Nc1ncnc2c1ncn2[C@@H]1O[C@H](CO)[C@@H](O)[C@H]1O [ADENOSINE] | – | 73 | – | – | – | – | – | – | – | – | – | – | – | – | – | – | – | – | – | – | – |
| OC[C@H]1O[C@@H](n2c3ccoc3c3c(-c4cc5ccccc5o4)ncnc32)[C@H](O)[C@@H]1O | > 50 | 58 | 2.83 | inactive | > 50 | > 50 | 14.1 | inactive | 5.34 | 37.8 | 39.6 | 0.336 | > 44.4 | > 44.4 | 46.5 | 24.3 | inactive | 48.8 | inactive | inactive | IC50 [21]: > 50 µM; IC50 [22]: 37.1 µM; IC50 [23]: 49.3 µM |
| Cn1ccc2c3c(N)ncnc3n([C@@H]3O[C@H](CO)[C@@H](O)[C@H]3O)c21 | > 50 | 0 | > 50 | inactive | > 50 | > 50 | > 50 | inactive | 27.3 | > 50 | > 50 | > 10 | 34.6 to 44.4 | 33.9 | > 50 | > 50 | inactive | > 50 | inactive | inactive | IC50 [21]: > 50 µM; IC50 [22]: > 50 µM; IC50 [23]: > 50 µM |
| Cn1ccc2c1c1c(N)ncnc1n2[C@@H]1O[C@H](CO)[C@@H](O)[C@H]1O | > 50 | 68 | > 50 | inactive | > 50 | 2.29 | 50 | inactive | 0.46 | 50 | > 50 | > 10 | 40.9 to 44.4 | 0.22 | > 50 | > 50 | inactive | > 50 | inactive | inactive | IC50 [21]: > 50 µM; IC50 [22]: > 50 µM; IC50 [23]: > 50 µM |
| CN(C)c1ncnc2c1c1ccn(C)c1n2[C@@H]1O[C@H](CO)[C@@H](O)[C@H]1O | > 50 | 0 | > 50 | inactive | > 50 | > 50 | > 50 | inactive | > 44.4 | > 50 | > 50 | > 10 | > 44.4 | > 44.4 | > 50 | > 50 | inactive | > 50 | inactive | inactive | IC50 [21]: > 50 µM; IC50 [22]: > 50 µM; IC50 [23]: > 50 µM |
| CC(C)C(=O)OC[C@H]1O[C@@H](n2ccc(N)nc2=O)[C@](C)(F)[C@@H]1OC(=O)C(C)C [MERICITABINE] | – | – | – | – | – | – | – | – | – | – | – | – | > 44.4 | – | – | – | – | – | – | – | – |
